NRP1-CendR mod: modulators of CendR peptide binding to human neuropilin-1; O14786; FAM-RPARPAR peptide binding to NRP-1, fluorescence polarization; inhibition, % at 25 µM; 0.85% of 360,000 active;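 active means inhibition or corrected inhibition above about 18%, plus a signal ratio from 0.5 to 1.5, limit read from the data, passing the limit was not always enough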
Hep lipid drop: hepatic lipid droplet formation modulation; AML12 mouse hepatocytes, oleate lipid droplets, BODIPY imaging; inhibition, % at 6.5 µM; 0.4% of 240,000 active;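 active means lipid droplet intensity inhibited by at least 50%, with more than 500 cells counted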
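material = mouse AML12 hepatocyte cell line, fixed after treatment | also added = 100 µM oleic acid challenge | doses = compound at 6.5 µM only | schedule = overnight exposure | technique = Image-based BODIPY and DAPI two-channel analysis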
m5-HT2A agonist: activates the mouse 5-HT2A serotonin receptor; CHO-K1 mHTR2A beta-arrestin complementation, luminescence; percent of 30 µM serotonin response; activation, % at 7.6 µM; 0.66% of 360,000 active; P35363; AID 624169;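 active means activation above a run cutoff, the mean activation of all tested compounds plus 3 SD, cut at about 14% in these data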;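 further: 0% = plate median of compound wells and 100% = 30 µM serotonin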
Target sequence (P35363 whole entry, looked up): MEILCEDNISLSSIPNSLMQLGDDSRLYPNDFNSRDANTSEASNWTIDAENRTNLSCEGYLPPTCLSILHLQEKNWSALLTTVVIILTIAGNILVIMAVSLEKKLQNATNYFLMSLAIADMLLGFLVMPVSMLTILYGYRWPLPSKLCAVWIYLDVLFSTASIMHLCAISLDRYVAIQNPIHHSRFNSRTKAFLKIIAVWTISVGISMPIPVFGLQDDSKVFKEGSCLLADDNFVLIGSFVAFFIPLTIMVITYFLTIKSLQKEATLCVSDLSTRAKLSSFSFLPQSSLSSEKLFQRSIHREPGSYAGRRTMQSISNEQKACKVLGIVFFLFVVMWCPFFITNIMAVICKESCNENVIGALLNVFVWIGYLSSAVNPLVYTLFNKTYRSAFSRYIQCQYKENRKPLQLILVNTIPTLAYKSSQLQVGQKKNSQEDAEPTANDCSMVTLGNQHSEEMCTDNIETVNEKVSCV
Arrestin-AP2 inh: inhibitors of human beta-arrestin and AP2 interaction; FITC-arrestin peptide / GST-AP2 beads, flow cytometry; AP2 beta2 appendage carries R879A mutation; inhibition, % at 10 µM; 0.31% of 340,000 active; AID 504490;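 active means inhibition above a set limit, near 3 SD of compounds lacking own fluorescence, cut at about 54% in these data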;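 further: plate controls were DMSO wells for no effect and 5 µM unlabelled arrestin peptide for full effect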
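Test system: GST-tagged AP2 beta2-adaptin appendage (R879A) on 4 µm glutathione beads; also added: fluorescein-tagged arrestin peptide at 50 nM final; timing: 12 min plus 1 h, RT; signal: flow cytometry, FL1 (488/535 nm); read-out: percent drop in bead-associated FITC signal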
sPLA2-III inh: Blocks human group III sPLA2 activity; Q9NZ20; QFRET BODIPY PC-A2 liposome hydrolysis, fluorescence; inhibition, % at 12.2 µM; 0.56% of 370,000 active; AID 743126;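 active means inhibition above mean plus 3 SD of compounds lying within the high and low control bounds, cut at about 19% in these data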;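 further: 0% = median of test compound wells and 100% = no enzyme DMSO wells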
PfM18AAP inh-1: PfM18AAP enzyme inhibition; 1.2% of 290,000 active; AID 1822; recombinant PfM18AAP, H-Glu-NHMec fluorogenic cleavage; inhibition, % at 7.35 µM;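 active means inhibition above the campaign mean inhibition over all tested compounds plus 3 SD, cut at about 28% in these data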;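 further: 0% = plate median of test compound wells and 100% = 2 mM ZnCl2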
PfM18AAP inh-2: confirmation of Plasmodium falciparum M18 aspartyl aminopeptidase inhibitors. AID 2170. 28% of 2,400 active. inhibition, % at 7.35 µM. shares compounds with PfM18AAP inh-1. recombinant PfM18AAP, H-Glu-NHMec fluorogenic cleavage;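 active means mean inhibition over replicate wells above the hit cutoff set for the earlier primary screen, cut at about 29% in these data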;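 further: 0% = median of test compound wells and 100% = 2 mM ZnCl2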
CTSL1 confirm: counter-screen for PFM18AAP inhibitors: confirmation of human cathepsin L inhibitors; shares compounds with PfM18AAP inh-1; purified cathepsin L1, Z-Leu-Arg-MCA fluorescence; inhibition, % at 5.96 µM; 2,400 tested, under 10 active; AID 2178;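 active means average inhibition across replicates above the hit cutoff set in the earlier primary screen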;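 further: 0% = median of test compound wells and 100% = Z-Phe-Ala-diazomethylketone 1 µM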
* = called active by the depositor; nt = not tested or not shown. In the library only some 3.3% were active in any assay of this set; here they are far more common.

SMILES	NRP1-CendR mod	Hep lipid drop	m5-HT2A agonist	Arrestin-AP2 inh	sPLA2-III inh	PfM18AAP inh-1	PfM18AAP inh-2	CTSL1 confirm
O=C(CSc1nc2ccccc2s1)Nc1ccc(Cl)c(C(=O)O)c1	-5	3	0	0	-6	7	nt	nt
O=C(NCc1ccco1)c1cc(-c2ccccc2)c(N2CCOCC2)s1	-13	nt	-4	-2	-5	7	nt	nt
COc1ccc(OC)c(NC(=O)NNC(=O)c2cc3occc3[nH]2)c1	14	3	-6	11	4	56*	35*	1
CC1SC(=S)N(c2ccc(N(C)C)cc2)C1=O (stereo not given)	-8	5	-11	4	5	33*	10	-1
CCOC(=O)c1c(CN(C)C)n(-c2ccc(C)cc2)c2cc(Br)c(O)cc12	7	2	-8	7	-50	38*	-38	3
CCC/C=N/Nc1nnc(Cc2ccc(OC)c(OC)c2)c(=O)[nH]1	0	7	4	-20	-2	32*	-29	-5
Oc1ccc(-c2nc(-c3ccc(O)c(O)c3)cs2)cc1	1	nt	-11	2	0	59*	71*	-13
CCC/C(=N/Nc1ccc(Cl)cc1)c1cnnc(-c2ccccc2)n1	nt	nt	nt	nt	nt	-13	nt	nt
CCCOc1ccc(C(=O)Nc2ccc(N(C)C)cc2)cc1	-8	13	-2	8	14	-10	nt	nt
CC(Oc1ccc(Cl)cc1Cl)C(=O)Nc1ccncc1 (stereo not given)	-4	nt	0	9	-2	3	nt	nt
O=C(N[C@H](C(=O)N1CCC[C@H]1C(=O)NCCc1ccccc1Cl)c1ccccc1)c1cccs1	nt	nt	nt	nt	-6	nt	nt	nt
O=C(O)C1C2C=CC(C2)C1C(=O)Nc1ccc2c(c1)OCCO2 (stereo not given)	11	-3	2	8	nt	-1	nt	nt
Cn1ncc2c(NNC(=O)c3ccc(Cl)c(Cl)c3)ncnc21	0	-24	11	6	8	13	nt	nt
C/C(=N\Nc1ccc(Cl)c(C(=O)O)c1)c1cccc([N+](=O)[O-])c1	4	0	0	3	-2	36*	-1	5
Cn1ncc2c(NNC(=O)c3ccc(Cl)cc3Cl)ncnc21	-1	-11	4	-11	6	41*	-2	0
COc1ccc(C2=CC(=O)CC(C)(C)C2=O)cc1	nt	nt	nt	nt	0	nt	nt	nt
O=C(COC(=O)c1ccc([N+](=O)[O-])cc1)Nc1ccccc1C(=O)NC1CC1	22	nt	-7	-2	18	nt	nt	nt
Cc1nnc(N/N=C/c2ccc(Br)cc2)n1N	-4	10	-2	-8	-7	48*	-37	-6
O=c1[nH][nH]c(=S)n1-c1ccccc1C(F)(F)F	nt	-3	nt	nt	nt	61*	18	-3
CN1C(=O)CS(=O)c2ccc(C(=O)NC3CC3)cc21 (stereo not given)	2	nt	-2	15	-1	44*	-13	2
COc1ccc(S[C@]2(C(=O)N(C)C)CC(=O)N(S(=O)(=O)c3ccc(F)cc3)[C@@H]2c2ccc(OC)cc2)cc1	nt	nt	nt	nt	2	nt	nt	nt
CC[n+]1c(/C=C(\C)SC)sc2ccccc21	-24	nt	1	-5	-3	44*	-25	4
Cn1c(SCC(=O)c2ccc(O)c(O)c2)nnc1-c1ccccc1	-14	nt	2	-4	-9	48*	17	3
CC/C(=C/c1sc2ccccc2[n+]1CC)SC	8	-27	-2	9	-10	46*	-32	5
Cc1csc2c(N3CCC(C(=O)O)CC3)ncnc12	1	35	1	4	-3	-2	nt	nt
SMILES	NRP1-CendR mod	Hep lipid drop	m5-HT2A agonist	Arrestin-AP2 inh	sPLA2-III inh	PfM18AAP inh-1	PfM18AAP inh-2	CTSL1 confirm
CCOC(=O)N1CCN(C(=O)CN(c2cccc(C(F)(F)F)c2)S(=O)(=O)c2ccccc2)CC1	4	nt	-2	13	-1	37*	-62	-4
Nc1ccc(-c2nc3ccc(N)cc3o2)cc1	-1	nt	-6	38	7	-2	nt	nt
COc1ccc(NC(=O)c2c(NC(=O)CCC(=O)O)sc3c2CCCCC3)cc1	1	-8	1	-10	5	44*	-46	-5
COc1cccc(-n2c(=O)c3ccccc3n3c(=S)[nH]nc23)c1	-3	-2	7	-9	8	36*	17	-2
COc1cc(/C=C/C(=O)c2c(O)cc(C)oc2=O)cc(OC)c1O	-29	nt	6	3	-15	42*	-16	-2
CCOc1ccc2nc(S(=O)(=O)NC(=O)C3(C)CCN3C(=O)c3cccc(F)c3)sc2c1 (stereo not given)	0	nt	-3	nt	-14	nt	nt	nt
N#Cc1c(-c2ccccc2)cc(-c2ccccc2)nc1SCC(=O)NCC(=O)O	-3	-1	0	-3	-16	38*	-11	3
CCN(CCCNC(=O)C1CCN(S(=O)(=O)c2c(C)[nH]c(=O)[nH]c2=O)CC1)c1cccc(C)c1	6	-11	-2	-8	nt	32*	-23	-2
CCCCCC(=O)NNC(=S)NC(=O)c1cccc([N+](=O)[O-])c1	-10	0	-3	-12	1	35*	-6	1
COC(=O)C(C[N+](=O)[O-])C1=C(O)CC(C)(C)CC1=O (stereo not given)	nt	nt	nt	nt	8	nt	nt	nt
O=S(=O)(c1ccc2c(c1)CCCN2)N1CCCC1	4	nt	6	-17	0	nt	nt	nt
Cc1cc(NC(=O)CSCC(=O)Nc2nc3ccc(F)cc3s2)no1	-21	nt	9	-10	-5	nt	nt	nt
CCOC(=O)c1csc(NC(=O)c2ccc(OC)c(OC)c2)n1	0	nt	3	-8	-2	8	nt	nt
COC(=O)/C=C/c1ccc(OC(=O)OC)c(OC(=O)OC)c1	-3	-4	3	5	-4	75*	34*	-1
CC1=C(C(=O)N(C(C)C)C(C)C)CC(CC(=O)NCc2cccc3ccccc23)C(=O)N1CCC1=CCCCC1 (stereo not given)	16	nt	-1	nt	-15	nt	nt	nt
Cc1nn(-c2ccccc2)nc1CNC(=O)C(C)Cc1ccccc1 (stereo not given)	4	-2	0	-9	-1	3	nt	nt
Cc1ccc(N=Nc2c(O)n(CN3CCOCC3)c3ccccc23)cc1	-26	nt	-1	-7	nt	0	nt	nt
CC(/C=N/N1C(=O)CSC1=S)=C\c1ccccc1	10	5	-3	-5	6	42*	-19	-3

Source: PubChem (several laboratories)
